Compound activity: PubChem BioAssay, several laboratories
PTPN22 act: LYP (human) phosphatase activation; recombinant LYP, DiFMUP fluorescence; 0 = plate median, 100 = signal doubled; Q9Y2R2; actives 0.11% (n = 96,000); activation, % at 2 µM;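 active = activation at 2 µM above a set limit, the mean plus 5 SD, cut at about 37% in these data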
HIV Rev-RRE inh: inhibitors of HIV-1 Rev-RRE RNA interaction | P05866 | inhibition, % at 8 µM | actives 0.79% (n = 97,000) | Rev peptide-RRE RNA binding, FRET;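 active = inhibition above the screen-wide mean plus 3 SD, cut at about 35% in these data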;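 also: 0% = median DMSO wells and 100% = median Neomycin B control wells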
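Assay system: labelled RRE RNA duplex and labelled Rev peptide / Medium: HEPES pH 7.5 salt buffer with EDTA / Reagent: labelled Rev peptide / Schedule: 5 + 15 min at 25 °C / Signal: FRET, excitation 480 nm, emission 540 nm donor and 671 nm acceptor / Benchmarks: DMSO and neomycin B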
PLK1 PBD inh: blocks phosphopeptide binding to human Plk1 polo box domain | inhibition, %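 (tested at about 20 µM)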 | Plk1 PBD phosphopeptide binding, fluorescence polarization | actives 0.13% (n = 97,000) | AID 693; in the data active = inhibition above about 34%, passing the limit was not always enough
PTPN22 inh 2: LYP (human) phosphatase inhibition. AID 640. inhibition, % at 2 µM. actives 0.21% (n = 96,000). recombinant LYP catalytic domain, DiFMUP fluorescence;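 active = inhibition at 2 µM at or above a set limit, the screen mean plus 3 SD, cut at about 24% in these data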;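 also: 0% = DMSO with enzyme and 100% = enzyme fully blocked by orthovanadate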
EphB4 antag: EphB4-ephrin-B2 interaction antagonism; EphB4 LBD / TNYL-RAW-Alexa532 peptide, fluorescence polarization; inhibition, % at 7 µM; P54760; actives 0.15% (n = 97,000); AID 720;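 active = inhibition above the screen-wide mean inhibition plus 3 SD, cut at about 15% in these data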;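 also: 0% = DMSO wells and 100% = excess unlabeled TNYL-RAW peptide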
PLK1 inh: PLK1 (human) kinase inhibition | inhibition, % at 10 µM | AID 619 | actives 0.53% (n = 97,000) | recombinant PLK1 kinase, TR-FRET peptide phosphorylation;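 active = inhibition of 50% or more in the single-concentration screen; inactive = inhibition below 50%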;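 also: 0% = DMSO max control and 100% = H-89 dihydrochloride min control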
Numbers without * were called inactive; [ ] = dose if it differs, or a comment. Hits are enriched below; roughly 2% of the tested compounds scored in any of these assays.

Screening CCOC(=O)N1CCN(/C=C(\C#N)c2nc3ccccc3s2)CC1 returned PTPN22 act 4, HIV Rev-RRE inh 53*, PLK1 PBD inh -50, PTPN22 inh 2 -3, EphB4 antag -3 and PLK1 inh -16.
Nn1c(Nc2ccccc2)nc2ccccc2c1=O was read as PTPN22 act -5, HIV Rev-RRE inh 5, PLK1 PBD inh 4, PTPN22 inh 2 4, EphB4 antag 8 and PLK1 inh 59*.
CC(C)C(C(=O)O)N1C(=O)/C(=C/C=C/c2ccco2)SC1=S (stereo not given) was read as PTPN22 act -25, HIV Rev-RRE inh -76, PLK1 PBD inh -8, PTPN22 inh 2 29*, EphB4 antag 4 and PLK1 inh -25.
COc1ccc(CCNC(=O)COc2ccc(S(=O)(=O)NC(C)C)cc2Cl)cc1OC was read as PTPN22 act -6, HIV Rev-RRE inh 5, PLK1 PBD inh 30, PTPN22 inh 2 11, EphB4 antag -1 and PLK1 inh -9.
Screening CSc1cccc(NC(=O)CSc2nc3ccccc3o2)c1 returned PTPN22 act 1, HIV Rev-RRE inh 8, PLK1 PBD inh 0, PTPN22 inh 2 -1, EphB4 antag -5 and PLK1 inh 7.
CC(=O)Nc1cc2c(cc1NC(=O)Cn1nc(-c3ccc4c(c3)OCCO4)ccc1=O)OCCO2 was read as PTPN22 act 1, HIV Rev-RRE inh 7, PLK1 PBD inh -21, PTPN22 inh 2 -3, EphB4 antag 4 and PLK1 inh 2.
Screening CC(=O)[C@@H]1[C@@H]2C(=O)N(Cc3ccccc3)C(=O)[C@@H]2C2c3ccccc3C=CN21 (stereo not given in full) returned PTPN22 act -11, HIV Rev-RRE inh 64*, PLK1 PBD inh -28, PTPN22 inh 2 8, EphB4 antag -7 and PLK1 inh -9.
COCc1nnc(NC(=O)CC(c2ccccc2)c2ccccc2)s1 was read as PTPN22 act -6, HIV Rev-RRE inh 0, PLK1 PBD inh -18, PTPN22 inh 2 8, EphB4 antag 17* and PLK1 inh -6.
Cc1cccc(-n2c(CCCN3C(=O)c4ccccc4C3=O)nc3ccccc3c2=O)n1 was read as PTPN22 act -1, HIV Rev-RRE inh 7, PLK1 PBD inh -5, PTPN22 inh 2 0, EphB4 antag 2 and PLK1 inh -12.
Screening CCOC(=O)C(C)S(=O)(=O)c1ccc(C(F)(F)F)cn1 (stereo not given) returned PTPN22 act -10, HIV Rev-RRE inh 5, PLK1 PBD inh -27, PTPN22 inh 2 13, EphB4 antag 0 and PLK1 inh -9.
Screening O=C(COC(=O)c1ccccc1Nc1cccc(C(F)(F)F)c1)NCc1ccco1 returned PTPN22 act 0, HIV Rev-RRE inh 6, PLK1 PBD inh 11, PTPN22 inh 2 5, EphB4 antag -10 and PLK1 inh -8.
`COCCn1c(SCc2ccc(C(=O)OC)o2)nnc1-c1c[nH]c2ccccc12` gave HIV Rev-RRE inh -1, PLK1 PBD inh 4, EphB4 antag -6 and PLK1 inh 59*.
Screening Cc1cc(N2CCN(c3nc(N4CCOCC4)nc4ccccc34)CC2)c2ccccc2n1 returned PTPN22 act 39*, HIV Rev-RRE inh 15, PLK1 PBD inh 3, PTPN22 inh 2 -41, EphB4 antag -4 and PLK1 inh -7.
`CCOC(=O)c1sc(NC(=O)C(CC)Sc2nc3ccccc3[nH]2)nc1C` (stereo not given) gave PTPN22 act -24, HIV Rev-RRE inh 4, PLK1 PBD inh -20, PTPN22 inh 2 25*, EphB4 antag 2 and PLK1 inh -9.
O=c1c(/C=C(\O)c2ccc(F)cc2)nc2ccccc2n1-c1ccccc1 was read as PTPN22 act -4, HIV Rev-RRE inh 127*[fluorescence artefact?], PLK1 PBD inh 15, PTPN22 inh 2 6, EphB4 antag -8 and PLK1 inh -8.
Screening CCOC(=O)C1=C(CSc2nc3ccccc3s2)NC(=O)NC1c1cccc([N+](=O)[O-])c1 (stereo not given) returned PTPN22 act -10, HIV Rev-RRE inh 2, PLK1 PBD inh -17, PTPN22 inh 2 12, EphB4 antag -1 and PLK1 inh -7.
Cc1c(C(=O)OC2CCCCC2)sc2nc[nH]c(=O)c12 was read as PTPN22 act 3, HIV Rev-RRE inh 24, PLK1 PBD inh -1, PTPN22 inh 2 -4, EphB4 antag 2 and PLK1 inh 68*.
Screening COc1ccc(C(=O)Nc2n[nH]c(-c3ccncc3)n2)cc1 returned PTPN22 act -1, HIV Rev-RRE inh 0, PLK1 PBD inh -15, PTPN22 inh 2 3, EphB4 antag 2 and PLK1 inh -3.
CC(C)CCOc1ccc(Cl)cc1CN1CCOCC1 was read as PTPN22 act -10, HIV Rev-RRE inh 8, PLK1 PBD inh -17, PTPN22 inh 2 13, EphB4 antag 3 and PLK1 inh -2.
CCCCN(CC(=O)Nc1c(C)cccc1CC)C(=O)SCC was read as PTPN22 act -1, HIV Rev-RRE inh 4, PLK1 PBD inh -8, PTPN22 inh 2 1, EphB4 antag 1 and PLK1 inh -15.
`COc1cc(/C=C2\SC(c3ccc(C)cc3)=NC2=O)cc(OC)c1O` gave PTPN22 act 1, HIV Rev-RRE inh 50*[fluorescence artefact?], PLK1 PBD inh -21, PTPN22 inh 2 4, EphB4 antag -2 and PLK1 inh -13.
Screening c1ccc(-c2csc3nnc(SCc4ccc5c(c4)OCCO5)n23)cc1 returned PTPN22 act -4, HIV Rev-RRE inh 3, PLK1 PBD inh -5, PTPN22 inh 2 4, EphB4 antag 2 and PLK1 inh -12.
`COc1cc2cc(/C=C/C(=O)c3ccco3)c(Cl)nc2cc1OC` gave PTPN22 act -6, HIV Rev-RRE inh 79*[fluorescence artefact?], PLK1 PBD inh -30, PTPN22 inh 2 8, EphB4 antag 9 and PLK1 inh -27.
For Cc1nn(-c2ccccc2)c(Cl)c1/C=N/Nc1ccc(S(=O)(=O)Nc2ccccc2C(=O)O)cc1[N+](=O)[O-] the results were PTPN22 act -22, HIV Rev-RRE inh -1, PLK1 PBD inh -4, PTPN22 inh 2 24*, EphB4 antag 2 and PLK1 inh 2.
CCNc1oc(COc2cccc(C)c2)nc1C#N was read as PTPN22 act 2, HIV Rev-RRE inh -1, PLK1 PBD inh 16, PTPN22 inh 2 -2, EphB4 antag -4 and PLK1 inh -8.
Screening O=C(Nc1ccccc1)C1CCCCC1 returned PTPN22 act 9, HIV Rev-RRE inh 11, PLK1 PBD inh -22, PTPN22 inh 2 -7, EphB4 antag 5 and PLK1 inh 0.
For Cc1ccc(C(=O)n2nc(-c3ccco3)nc2N)cc1 the results were PTPN22 act -28, HIV Rev-RRE inh 4, PLK1 PBD inh -10, PTPN22 inh 2 29*, EphB4 antag 5 and PLK1 inh -11.
Nc1nc(-c2ccccc2)cn1N was read as PTPN22 act -3, HIV Rev-RRE inh 4, PLK1 PBD inh 19, PTPN22 inh 2 6, EphB4 antag 12 and PLK1 inh -9.
